This excerpt belongs to a sample that is enriched for hits.
HSF1 inh = HSF1 inhibition. NIH3T3-HGL HSE-luciferase, MG132-induced, luminescence 8 h; stronger effect = lower value. activity change, negative = inhibition, % at 7.5 µM (by protocol). actives 0.77% (n = 300,000). AID 2098;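 active = more than half of replicate wells show activity change below -50%, luminescence cut by over half; inconclusive = some wells, but at most half, below -50%; inactive = no replicate well below -50%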;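 note: luciferase reports HSF-1 transcriptional activity via heat shock element; 0% = median of DMSO wells and -100% = zero luminescence signal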
Hsp70 activator = switches on Hsp70 transcription; activation, % at 10 µM; HeLa Hsp70 promoter luciferase reporter, luminescence; scaled: vehicle 0, proteasome-inhibitor control 100%; actives 0.04% (n = 200,000);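 active = activation above the mean across all tested compounds plus 3 SD, cutoff set per campaign, cut at about 5.5% in these data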;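 note: 100% = MG132 at 30 µM as the positive control and 0% = DMSO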
Lmaj promast = inhibitors of Leishmania major promastigote growth | inhibition, % at 10 µM | actives 9% (n = 200,000) | AID 1063 | Leishmania major promastigotes, resazurin fluorescence viability; in the data active = inhibition above about 50%;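 note: promastigotes grown with compound for 44 hours at 28 °C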
T cruzi inh = blocks replication of Trypanosoma cruzi. T. cruzi beta-gal in NIH3T3, luminescence, 90 h. inhibition, % (concentration not given with the values). actives 1.4% (n = 300,000). AID 1885;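 active = mean inhibition across valid replicates above about 55%, limit read from the data; inconclusive = mean below that limit but half or more replicates reach it; inactive = mean below it, under half of replicates reach it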;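 note: signal also drops with host cell toxicity which is not excluded here; 0% = plate median of DMSO wells and 100% = zero luminescence signal; higher percent means less beta-gal luminescence so fewer parasites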
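assay system = mouse NIH/3T3 fibroblasts infected with β-gal-expressing T. cruzi Tulahuen C4 | input = 5,000 NIH/3T3 host cells per well | buffer or medium = DMEM plus 2% FBS | timing = 3 h host attachment, then at least 90 h co-culture | measured by = GalScreen luminescence, 60 min | evaluation = luminescence reflecting intracellular parasite burden, expressed as percent inhibition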
HSF1 activator = increases HSF-1 driven luciferase reporter signal; actives 1.7% (n = 300,000); NIH3T3-HGL HSF-1 luciferase reporter, MG132, 8 h; 100% = twice DMSO control signal; activation, % at 9 µM;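 active = mean replicate activation of at least 50% with a set share of replicates each reaching 50%; inconclusive = only one of those two conditions met; inactive = mean below 50% and too few replicates reaching it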;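 note: 0% = median of the neutral control wells and 100% = twice that signal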
The depositor's hits bear a star; ? = inconclusive; . = no result given.

SMILES	HSF1 inh	Hsp70 activator	Lmaj promast	T cruzi inh	HSF1 activator
O=C(CN1C(=O)COc2ccccc21)N(Cc1ccccc1)Cc1ccccn1	-11	0	-5	2	-1
N/C(=N\S(=O)(=O)c1ccccc1)c1ccc([N+](=O)[O-])cc1	4	0	-4	-24	3
CCCC/C=C/C(NC(=O)c1ccc(C(=O)OC)cc1)c1ccccc1 (stereo not given)	-2	.	.	13	1
COC(=O)c1cccc(CSc2nc3ccccc3[nH]2)c1	25	0	4	-12	55*
COc1cccc(-c2cc(C(=O)Nc3ccncc3)c3ccccc3n2)c1	10	.	.	48	9
O=C(O)C1(S(=O)(=O)CCC(F)=C(F)F)CC1	1	0	-9	-12	9
c1ccc(Oc2cccc(CN3CCCCC3)c2)cc1	5	0	100*	38	3
CCOC(=O)C1=C(CN2CCN(C(=O)c3ccco3)CC2)NC(=O)NC1c1ccc(C)cc1 (stereo not given)	2	.	.	-5	13
COc1ccccc1N1CCN(C(c2cc3ccc(C)cc3[nH]c2=O)c2nnnn2C2CCCC2)CC1 (stereo not given)	6	0	62*	15	2
COc1cccc(CN2CC(C(=O)NC3CCC3)CCC2=O)c1 (stereo not given)	-7	.	.	-9	-7
COc1ccc(N2CC(O)=C(c3nc(-c4ccccc4)cs3)C2=N)cc1	0	.	.	-6	-7
COc1ccccc1NC(=O)Nc1ccncc1	2	0	97*	21	-2
Cc1cc(C(F)F)n2nc(C(=O)Nc3cccc(C(F)(F)F)c3)nc2n1	51	0	0	1	81*
CNC(=S)NC1CC2CCCC(C1)N2Cc1ccc(C)cc1 (stereo not given)	-1	0	91*	-16	5
Cc1cccc(C)c1NC(=O)CNC(=O)Cc1ccccc1[N+](=O)[O-]	-3	.	.	-15	1
Clc1ccc(CNc2ccc3nnc(-c4ccccc4)n3n2)cc1	9	0	-3	-43	19
Cc1nn(-c2ccc([N+](=O)[O-])cc2)c2c1C(c1ccc(OC(F)F)cc1)N1C(=N2)C(=O)Nc2ccccc21 (stereo not given)	4	0	68*	91*	-1
Cc1ccc(NC(=O)c2cc(NC(=O)c3ccccc3C(=O)O)ccc2N2CCCCC2)cc1	26	0	-3	-3	60*
CCC(=O)Nc1cccc(NC(=S)NC(=O)c2cccs2)c1	64	0	47	-6	79*
CC(C)c1ccc(S(=O)(=O)N2CCN(C(=O)Cc3ccsc3)CC2)cc1	5	.	.	6	1
CC(C)[C@H](Nc1ccc(S(=O)(=O)N2CCOCC2)cc1[N+](=O)[O-])C(=O)OCC(N)=O	-9	0	51*	-10	-20
C=CCNC(=S)N/N=C/c1ccc(-c2ccc(Cl)cc2Cl)o1	-3	.	.	60*	-9
COc1ccc(-c2cc(C(F)F)n3ncc(C(=O)Nc4cnn(Cc5ccccc5)c4)c3n2)cc1	-5	0	11	27	7
CCOc1ccc(S(=O)(=O)N(CC(=O)NC2CCCCC2C)Cc2ccco2)cc1 (stereo not given)	-4	0	87*	6	17
CCC(C)NCC(O)(c1ccc(Cl)cc1)c1ccc(Cl)cc1 (stereo not given)	-2	0	24	-14	20
SMILES	HSF1 inh	Hsp70 activator	Lmaj promast	T cruzi inh	HSF1 activator
CCOc1ccccc1N(C)C(=O)c1cc2c(=O)n(CC)c3ccccc3c2s1	17	.	.	62*	37
CCN(CC)S(=O)(=O)c1ccc(N2CCN(S(=O)(=O)c3ccc4c(c3)OCCO4)CC2)nc1	1	0	79*	25	-3
COc1ccccc1OCC(O)CN1CCN(C(=O)c2ccccc2)CC1 (stereo not given)	-4	.	.	-13	0
COc1ccc(S(=O)(=O)NCC(c2cccnc2)N2CCN(C)CC2)cc1OC (stereo not given)	-71*	.	.	9	-78
CCC(C)N(C)C1CCN(C(=S)Nc2cccc(SC)c2)CC1 (stereo not given)	-17	1	76*	1	-8
c1ccc(Nc2nc(N3CCCC3)nc(N3CCCC3)n2)cc1	0	0	38	5	-10
Cc1ccc(NC2CC(=O)N(Cc3ccccc3)C2=O)cc1 (stereo not given)	24	0	-7	-10	56*
Cc1cccc2sc(N(CCN(C)C)C(=O)/C=C/c3cccs3)nc12	29	0	19	22	78*
CC(C)CN1CCC(C(=O)N2CCN(c3ccccc3F)CC2)CC1	-3	0	82*	11	21
CCOC(=O)c1ccc(N2CCN(c3ccccc3F)CC2)c(NC(=O)Nc2ccccc2)c1	-21	0	97*	48	-3
COc1cc(/C=C2/C(=O)c3cccc([N+](=O)[O-])c3C2=O)c(Br)cc1O	.	0	100*	.	.
COCc1ccc(C(=O)N2CCCC(C(=O)c3ccc(Cl)cc3C)C2)o1 (stereo not given)	7	.	.	-19	36
COc1ccc(C(=O)CC(=O)C(=O)Nc2ccc(Cl)cc2)cc1	18	.	.	2	45
Cc1ccc(CNC(=O)Cn2cnc(S(=O)(=O)N3CCC(C)CC3)c2)o1	10	.	.	-26	9
Cc1ccc(S(=O)(=O)n2cnc3cc([N+](=O)[O-])ccc32)cc1C	-2	0	-3	-32	4
CCNC(=S)NNC(=O)c1ccccn1	6	0	0	-10	7
CC1CCN(c2ccc(NC(=O)c3ccc(Br)o3)cc2)CC1	25	.	.	10	53*
CCCn1c(=O)[nH]c(=O)c2c1nc(-c1ccc(OC)c(Br)c1)n2CCOC	-4	0	37	27	17
CC1(C)C2CCC(C2)C1(C)N=C1OC(CCl)CS1 (stereo not given)	0	.	.	2	11
O=C(COc1ccccc1)NC(=S)Nc1cccc2cc(O)ccc12	66	.	.	4	85*
COc1ccc(C)cc1NC(=S)N1CCN(S(C)(=O)=O)CC1	5	0	-9	8	-2
COc1ccc(C2NC(=O)CCC2[N+](=O)[O-])c(OC)c1OC (stereo not given)	12	.	.	-1	-1
Cc1ccccc1-c1nc2cc(NC(=O)C3CC3)ccc2o1	59	.	.	-13	91*
COc1cc(OC)cc(C(=O)NCC(=O)OCC(=O)/C=C2/N(C)c3ccccc3C2(C)C)c1	-3	0	11	14	-17

Assay outcomes from PubChem BioAssay.
